Assay results as given in ChEMBL document CHEMBL1123602, “Synthesis and biological properties of N3-(4-methoxyfumaroyl)-L-2,3-diaminopropanoic acid dipeptides, a novel group of antimicrobial agents” (1987).
In brackets after ≈: the same amount, converted by molar mass.

What was measured:
Candida albicans [1] = assay: Activity against Candida albicans ATCC 26278 strain in YNB medium after incorporation of 10 ug per disk expressed as zone size; type: functional
In short: (§1)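 C. albicans disk diffusion. YNB medium with 1% glucose and 1% agar was seeded with 10⁴ cfu/mL cells from an overnight Sabouraud culture and poured into dishes. Water-dissolved peptide was loaded onto 6.35-mm paper disks, which were placed on the agar. Zones of inhibition were measured after 48 h at 30 °C.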

Candida albicans [2] = assay: Activity against Candida albicans ATCC 26278 strain in YNB medium after incorporation of 20 ug per disk expressed as zone size; type: functional; in short: as §1
Staphylococcus aureus = assay: Antimicrobial activity against the strain of Staphylococcus aureus (209P); type: functional
In short: (§2)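 Agar dilution MIC on minimal agar Davis medium with 0.1% yeast extract and 0.1% casamino acids containing compound at 200 to 0.2 μg/mL (twofold steps). Cells at 10⁵ cfu/mL were loop-applied to the surface and incubated 24 h at 37 °C. Plates were read visually; MIC is the lowest concentration giving complete growth inhibition.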

Bacillus pumilus [3] = assay: Antimicrobial activity against the strain of Bacillus pumilus(1697); type: functional; in short: as §2
Candida albicans [4] = assay: Antimicrobial activity against the strain of Candida albicans(AMB 25); type: functional
In short: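 MIC by serial twofold dilution, 200 to 0.2 μg/mL, in YNB with 1% glucose. The inoculum was 10⁴ cfu/mL of an overnight culture grown in the same medium, incubated 48 h at 30 °C. Growth was read turbidimetrically; MIC is the lowest concentration giving complete growth inhibition.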

Shigella sonnei [5] = assay: Antimicrobial activity against the strain of Shigella sonnei(433); type: functional; in short: as §2
Escherichia coli = assay: Antimicrobial activity against the strain of Escherichia coli(ATCC 9637); type: functional; in short: as §2
Candida albicans [6] = assay: Antifungal activity against Candida albicans ATCC 26278 strain in YNB medium after incorporation of 10 ug per disk.; type: functional; in short: as §1
Candida albicans [7] = assay: Antifungal activity against Candida albicans ATCC 26278 strain in YNB medium after incorporation of 20 ug per disk.; type: functional; in short: as §1
Candida albicans [8] = assay: Antifungal activity against Candida albicans ATCC 26278 strain in medium after incorporation of 10 nmol of Met-Val dipeptide antagonist per disk.; type: functional
In short: (§3)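 Disk diffusion with the antagonist (GlcNAc or dipeptide) applied to the same 6.35-mm disk as the FMDP dipeptide. Base layer is YNB with 1% glucose and 1% agar, seeded with 10⁴ cfu/mL C. albicans from an overnight Sabouraud culture. Peptides were dissolved in water. Inhibition zones were measured after 48 h at 30 °C.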

Candida albicans [9] = assay: Antifungal activity against Candida albicans ATCC 26278 strain in medium after incorporation of 10 nmol of Leu-Met dipeptide antagonist per disk.; type: functional; in short: as §3
Candida albicans [10] = assay: Antifungal activity against Candida albicans ATCC 26278 strain in medium after incorporation of 10 nmol of GlcNAc antagonist per disk.; type: functional; in short: as §3
Bacillus pumilus [11] = assay: Antibacterial activity against Bacillus pumilus CCM 1697 strain in medium after incorporation of 10 nmol of Met-Val dipeptide antagonist per disk.
Shigella sonnei [12] = assay: Antibacterial activity against Shigella sonnei 433 strain in medium after incorporation of 10 nmol of GlcNAc antagonist per disk.
Shigella sonnei [13] = assay: Antibacterial activity against Shigella sonnei 433 strain in medium after incorporation of 10 nmol of Leu-Met dipeptide antagonist per disk.
Bacillus pumilus [14] = assay: Antibacterial activity against Bacillus pumilus CCM 1697 strain in medium*after incorporation of 10 nmol of GlcNAc antagonist per disk.
Bacillus pumilus [15] = assay: Antibacterial activity against Bacillus pumilus CCM 1697 strain in medium after incorporation of 10 nmol of Leu-Met dipeptide antagonist per disk.
Shigella sonnei [16] = assay: Antibacterial activity against Shigella sonnei 433 strain in medium after incorporation of 10 nmol of Met-Val dipeptide antagonist per disk.

Structure (SMILES)	MIC (Staphylococcus aureus) [µg/mL]	MIC (Bacillus pumilus [3]) [µg/mL]	MIC (Candida albicans [4]) [µg/mL]	MIC (Shigella sonnei [5]) [µg/mL]	MIC (Escherichia coli) [µg/mL]	other results
C[C@@H]([C@H](N)C(=O)N[C@H](C(=O)O)[C@H]1O[C@@H](n2ccc(=O)[nH]c2=O)[C@H](O)[C@@H]1O)[C@H](O)c1ccc(O)cn1.C[C@@H]([C@H](N)C(=O)N[C@H](C(=O)O)[C@H]1O[C@H](n2cc(C=O)nc2O)[C@H](O)[C@@H]1O)[C@H](O)c1ccc(O)cn1						Zone size (Candida albicans [1]): 25 mm; Zone size (Candida albicans [2]): 28 mm
COC(=O)/C=C/C(=O)NC[C@@H](NC(=O)[C@H](C)N)C(=O)O	50 (≈ 174 µM)	1.56 (≈ 5.43 µM)	0.8 (≈ 2.78 µM)	3.12 (≈ 10.9 µM)	100 (≈ 348 µM)	
Nc1nc(=O)[nH]cc1F [FLUCYTOSINE]						Zone size (Candida albicans [6]): 35 mm; Zone size (Candida albicans [7]): 39 mm
COC(=O)/C=C/C(=O)NC[C@@H](NC(=O)[C@@H](N)Cc1ccc(O)cc1)C(=O)O	100 (≈ 264 µM)	12.5 (≈ 32.9 µM)	50 (≈ 132 µM)	25 (≈ 65.9 µM)	> 200	
Clc1ccc(COC(Cn2ccnc2)c2ccc(Cl)cc2Cl)c(Cl)c1 (stereo unspecified) [MICONAZOLE]						Zone size (Candida albicans [1]): 27 mm; Zone size (Candida albicans [2]): 32 mm
COC(=O)/C=C/C(=O)NC[C@@H](N)C(=O)N[C@@H](Cc1ccc(O)cc1)C(=O)O	> 200	> 200	25 (≈ 65.9 µM)	> 200	> 200	
COC(=O)/C=C/C(=O)NC[C@@H](N)C(=O)N[C@H](C(=O)O)C(C)C	100 (≈ 317 µM)	> 200	6.25 (≈ 19.8 µM)	> 200	> 200	
COC(=O)/C=C/C(=O)NC[C@@H](N)C(=O)N[C@@H](CC(C)C)C(=O)O	100 (≈ 304 µM)	> 200	3.12 (≈ 9.47 µM)	> 200	> 200	
COC(=O)/C=C/C(=O)NC[C@@H](NC(=O)CN)C(=O)O	> 200	25 (≈ 91.5 µM)	12.5 (≈ 45.7 µM)	50 (≈ 183 µM)	> 100	
COC(=O)/C=C/C(=O)NC[C@@H](N)C(=O)N[C@@H](CCSC)C(=O)O	> 200	> 200	1.56 (≈ 4.49 µM)	> 200	> 200	Zone size (Candida albicans [8]): 0 mm; Zone size (Candida albicans [6]): 31 mm; Zone size (Candida albicans [7]): 35 mm; Zone size (Candida albicans [9]): 0 mm; Zone size (Candida albicans [10]): 0 mm
COC(=O)/C=C/C(=O)NC[C@@H](N)C(=O)N[C@@H](C)C(=O)O	> 200	> 200	3.12 (≈ 10.9 µM)	> 200	> 200	
COC(=O)/C=C/C(=O)NC[C@@H](NC(=O)[C@@H](N)CC(C)C)C(=O)O	12.5 (≈ 38 µM)	1.56 (≈ 4.74 µM)	0.8 (≈ 2.43 µM)	1.56 (≈ 4.74 µM)	100 (≈ 304 µM)	Zone size (Candida albicans [8]): 0 mm; Zone size (Candida albicans [6]): 39 mm; Zone size (Candida albicans [7]): 41 mm; Zone size (Candida albicans [9]): 0 mm; Zone size (Candida albicans [10]): 0 mm
COC(=O)/C=C/C(=O)NC[C@@H](NC(=O)[C@@H](N)CCSC)C(=O)O	50 (≈ 144 µM)	3.12 (≈ 8.98 µM)	0.8 (≈ 2.3 µM)	3.12 (≈ 8.98 µM)	100 (≈ 288 µM)	
COC(=O)/C=C/C(=O)NC[C@@H](N)C(=O)N[C@H](CNC(=O)/C=C/C(=O)OC)C(=O)O	> 200	> 200	> 200	> 200	> 200	
COC(=O)/C=C/C(=O)NC[C@@H](N)C(=O)NCC(=O)O	> 200	> 200	> 200	> 200	> 200	
COC(=O)/C=C/C(=O)NC[C@@H](N)C(=O)N[C@@H](Cc1ccccc1)C(=O)O	> 200	> 200	1.56 (≈ 4.29 µM)	> 200	> 200	
COC(=O)/C=C/C(=O)NC[C@@H](NC(=O)[C@@H](N)C(C)C)C(=O)O	12.5 (≈ 39.6 µM)	0.8 (≈ 2.54 µM)	1.56 (≈ 4.95 µM)	1.56 (≈ 4.95 µM)	100 (≈ 317 µM)	
CCC[C@H](NC(=O)[C@H](N)CNC(=O)/C=C/C(=O)OC)C(=O)O	100 (≈ 317 µM)	> 200	6.25 (≈ 19.8 µM)	> 200	> 200	
Clc1ccccc1C(c1ccccc1)(c1ccccc1)n1ccnc1 [CLOTRIMAZOLE]						Zone size (Candida albicans [6]): 17 mm; Zone size (Candida albicans [7]): 21 mm
COC(=O)/C=C/C(=O)NC[C@@H](NC(=O)[C@@H](N)Cc1ccccc1)C(=O)O	100 (≈ 275 µM)	6.25 (≈ 17.2 µM)	12.5 (≈ 34.4 µM)	12.5 (≈ 34.4 µM)	> 200	
CCCC[C@H](N)C(=O)N[C@H](CNC(=O)/C=C/C(=O)OC)C(=O)O	25 (≈ 75.9 µM)	0.4 (≈ 1.21 µM)	0.8 (≈ 2.43 µM)	3.12 (≈ 9.47 µM)	100 (≈ 304 µM)	Zone size (Bacillus pumilus [11]): 0 mm; Zone size (Shigella sonnei [12]): 0 mm; Zone size (Shigella sonnei [13]): 11 mm; Zone size (Bacillus pumilus [14]): 0 mm; Zone size (Bacillus pumilus [15]): 0 mm; Zone size (Shigella sonnei [16]): 10 mm
COC(=O)/C=C/C(=O)NC[C@@H](NC(=O)[C@@H](N)CCCCN)C(=O)O	> 200	100 (≈ 290 µM)	> 200	> 200	> 200	
COC(=O)/C=C/C(=O)NC[C@@H](N)C(=O)O	> 200	> 200	> 200	> 200	> 200	
CCC[C@H](N)C(=O)N[C@H](CNC(=O)/C=C/C(=O)OC)C(=O)O	12.5 (≈ 39.6 µM)	0.4 (≈ 1.27 µM)	0.4 (≈ 1.27 µM)	3.12 (≈ 9.89 µM)	100 (≈ 317 µM)	Zone size (Candida albicans [6]): 40 mm; Zone size (Candida albicans [7]): 42 mm
